Data as given in the M2OR odorant receptor database.
Substitutions are numbered along the chain they refer to.

Experiments:
Conditions in all cases: stereoisomer not certain
[1] = test system: T1, O5AP2 A105T
T1 sequence (whole entry): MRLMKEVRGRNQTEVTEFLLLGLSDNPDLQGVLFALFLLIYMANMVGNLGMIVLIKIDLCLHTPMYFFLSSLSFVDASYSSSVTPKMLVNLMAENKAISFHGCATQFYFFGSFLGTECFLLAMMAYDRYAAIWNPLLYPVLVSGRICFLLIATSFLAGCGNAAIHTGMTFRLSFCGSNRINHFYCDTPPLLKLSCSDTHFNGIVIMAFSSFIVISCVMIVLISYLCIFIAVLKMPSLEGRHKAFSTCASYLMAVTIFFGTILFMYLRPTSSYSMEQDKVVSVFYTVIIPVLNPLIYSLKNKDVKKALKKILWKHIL
How it was run: (§1)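 Values were gathered from published papers (main text and supplementary material), with extra details requested from the original authors when needed, and checked for typos and inconsistencies. Each receptor–molecule pair is called responsive (active) if the original authors judged the measured signal statistically different from baseline, and non-responsive (inactive) otherwise. Assay methods varied by source, often transient mammalian cell-line luciferase assays. Recorded details include cell line, G-protein, co-transfected protein and tags.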

[2] = test system: T2, O5AU1
T2 sequence (whole entry): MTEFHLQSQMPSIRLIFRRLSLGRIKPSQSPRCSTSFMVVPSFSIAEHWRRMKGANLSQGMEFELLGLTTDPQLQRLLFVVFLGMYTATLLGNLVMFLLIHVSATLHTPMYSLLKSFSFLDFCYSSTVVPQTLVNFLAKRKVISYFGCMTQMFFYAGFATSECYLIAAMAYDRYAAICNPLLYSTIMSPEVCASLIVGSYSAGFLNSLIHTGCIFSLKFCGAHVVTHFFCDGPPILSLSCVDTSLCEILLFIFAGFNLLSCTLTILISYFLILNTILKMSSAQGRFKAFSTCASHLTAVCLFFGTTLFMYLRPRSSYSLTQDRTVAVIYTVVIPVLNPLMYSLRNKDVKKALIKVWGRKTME
How it was run: as §1

[3] = test system: T3, O5H14
T3 sequence (whole entry): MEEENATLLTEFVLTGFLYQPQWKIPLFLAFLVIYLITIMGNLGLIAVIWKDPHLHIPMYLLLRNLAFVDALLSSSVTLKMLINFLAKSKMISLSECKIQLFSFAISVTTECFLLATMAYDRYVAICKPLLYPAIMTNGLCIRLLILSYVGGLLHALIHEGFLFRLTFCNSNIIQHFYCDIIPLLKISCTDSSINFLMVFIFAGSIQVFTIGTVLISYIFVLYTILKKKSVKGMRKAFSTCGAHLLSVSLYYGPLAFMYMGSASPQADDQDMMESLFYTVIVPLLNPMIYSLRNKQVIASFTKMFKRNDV
How it was run: as §1

[4] = test system: T4, O5H15 V108I S148T T167S
T4 sequence (whole entry): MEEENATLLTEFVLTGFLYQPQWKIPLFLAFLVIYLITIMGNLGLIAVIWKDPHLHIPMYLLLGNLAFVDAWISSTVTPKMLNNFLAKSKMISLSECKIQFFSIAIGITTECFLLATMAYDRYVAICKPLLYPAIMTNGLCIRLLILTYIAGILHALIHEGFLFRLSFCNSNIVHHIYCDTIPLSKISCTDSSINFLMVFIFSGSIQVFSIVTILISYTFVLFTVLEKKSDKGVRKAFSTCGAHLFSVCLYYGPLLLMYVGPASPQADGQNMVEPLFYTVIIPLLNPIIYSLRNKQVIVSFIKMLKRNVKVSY
How it was run: as §1

[5] = test system: T5, O6C65 T222A
T5 sequence (whole entry): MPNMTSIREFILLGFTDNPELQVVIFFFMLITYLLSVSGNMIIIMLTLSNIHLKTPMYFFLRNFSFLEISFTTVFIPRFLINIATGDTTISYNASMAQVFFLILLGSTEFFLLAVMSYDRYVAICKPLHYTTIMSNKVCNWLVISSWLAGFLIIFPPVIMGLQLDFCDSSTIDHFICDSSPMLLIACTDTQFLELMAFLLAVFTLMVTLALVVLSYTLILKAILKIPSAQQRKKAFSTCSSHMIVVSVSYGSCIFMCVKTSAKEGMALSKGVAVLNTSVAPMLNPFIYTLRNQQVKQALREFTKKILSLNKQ
How it was run: as §1

[6] = test system: T6, O6C70 L181P
T6 sequence (whole entry): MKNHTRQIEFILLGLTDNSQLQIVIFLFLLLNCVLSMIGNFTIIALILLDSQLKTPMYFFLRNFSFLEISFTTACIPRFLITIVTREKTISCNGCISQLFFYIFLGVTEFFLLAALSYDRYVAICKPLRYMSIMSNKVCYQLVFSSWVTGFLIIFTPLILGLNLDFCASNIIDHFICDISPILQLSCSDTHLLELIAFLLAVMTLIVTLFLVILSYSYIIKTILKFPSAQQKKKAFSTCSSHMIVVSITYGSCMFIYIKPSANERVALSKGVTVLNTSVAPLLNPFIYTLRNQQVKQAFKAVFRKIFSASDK
How it was run: as §1

[7] = test system: T7, O7E24 S193F P242S
T7 sequence (whole entry): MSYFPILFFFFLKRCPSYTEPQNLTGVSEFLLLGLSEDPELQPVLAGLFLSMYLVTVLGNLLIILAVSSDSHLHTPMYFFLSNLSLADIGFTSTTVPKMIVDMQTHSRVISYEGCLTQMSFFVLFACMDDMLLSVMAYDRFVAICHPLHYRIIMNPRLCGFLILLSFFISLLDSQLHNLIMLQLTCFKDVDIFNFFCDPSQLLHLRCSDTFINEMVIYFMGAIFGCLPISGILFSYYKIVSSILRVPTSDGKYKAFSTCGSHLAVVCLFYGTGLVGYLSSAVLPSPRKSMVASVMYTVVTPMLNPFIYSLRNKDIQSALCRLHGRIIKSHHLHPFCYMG
How it was run: as §1

[8] = test system: T8, O7E24
T8 sequence (whole entry): T7 sequence (whole entry) with F193S
How it was run: as §1

[9] = target: T9, OR10A2 (Homo sapiens) (UniProt Q9H208)
T9 sequence (whole entry): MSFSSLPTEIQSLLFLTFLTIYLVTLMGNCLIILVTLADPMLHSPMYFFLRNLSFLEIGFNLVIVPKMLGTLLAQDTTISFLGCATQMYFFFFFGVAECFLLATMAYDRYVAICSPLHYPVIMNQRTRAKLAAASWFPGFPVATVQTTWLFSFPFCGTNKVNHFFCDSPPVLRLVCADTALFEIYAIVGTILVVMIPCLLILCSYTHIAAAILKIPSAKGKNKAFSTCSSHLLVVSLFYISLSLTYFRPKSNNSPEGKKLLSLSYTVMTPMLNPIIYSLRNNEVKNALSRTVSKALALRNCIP
How it was run: as §1

[10] = target: T10, OR10A3 (Homo sapiens) (UniProt P58181)
T10 sequence (whole entry): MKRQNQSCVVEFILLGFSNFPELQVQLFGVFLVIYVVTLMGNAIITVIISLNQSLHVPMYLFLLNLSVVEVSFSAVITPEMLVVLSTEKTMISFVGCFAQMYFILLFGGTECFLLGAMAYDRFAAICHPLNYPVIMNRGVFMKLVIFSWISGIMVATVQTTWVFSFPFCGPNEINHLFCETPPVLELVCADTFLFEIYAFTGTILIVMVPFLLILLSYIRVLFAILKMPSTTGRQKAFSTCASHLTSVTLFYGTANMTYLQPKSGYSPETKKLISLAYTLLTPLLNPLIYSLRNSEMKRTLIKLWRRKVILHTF
How it was run: as §1

[11] = target: T11, OR10A4 (Homo sapiens) (UniProt Q9H209)
T11 sequence (whole entry): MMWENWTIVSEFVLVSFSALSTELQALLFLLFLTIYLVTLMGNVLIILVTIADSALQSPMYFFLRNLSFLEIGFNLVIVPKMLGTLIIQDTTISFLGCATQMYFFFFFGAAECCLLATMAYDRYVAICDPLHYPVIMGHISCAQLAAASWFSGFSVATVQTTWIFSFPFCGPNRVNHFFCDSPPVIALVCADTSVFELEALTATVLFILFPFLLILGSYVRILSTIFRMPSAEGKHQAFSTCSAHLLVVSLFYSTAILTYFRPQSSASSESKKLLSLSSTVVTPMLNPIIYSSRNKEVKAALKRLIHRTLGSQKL
How it was run: as §1

[12] = target: T12, OR10A5 (Homo sapiens) (UniProt Q9H207)
T12 sequence (whole entry): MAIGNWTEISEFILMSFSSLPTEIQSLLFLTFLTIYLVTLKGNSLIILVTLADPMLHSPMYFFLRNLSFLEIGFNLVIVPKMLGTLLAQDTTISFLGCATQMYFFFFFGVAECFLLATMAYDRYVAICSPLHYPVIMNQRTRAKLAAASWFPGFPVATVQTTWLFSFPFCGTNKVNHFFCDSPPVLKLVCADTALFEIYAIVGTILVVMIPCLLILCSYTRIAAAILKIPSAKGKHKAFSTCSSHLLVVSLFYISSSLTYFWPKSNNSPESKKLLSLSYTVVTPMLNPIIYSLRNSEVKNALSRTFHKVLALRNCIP
How it was run: as §1

[13] = target: T13, OR10A6 (Homo sapiens) (UniProt Q8NH74)
T13 sequence (whole entry): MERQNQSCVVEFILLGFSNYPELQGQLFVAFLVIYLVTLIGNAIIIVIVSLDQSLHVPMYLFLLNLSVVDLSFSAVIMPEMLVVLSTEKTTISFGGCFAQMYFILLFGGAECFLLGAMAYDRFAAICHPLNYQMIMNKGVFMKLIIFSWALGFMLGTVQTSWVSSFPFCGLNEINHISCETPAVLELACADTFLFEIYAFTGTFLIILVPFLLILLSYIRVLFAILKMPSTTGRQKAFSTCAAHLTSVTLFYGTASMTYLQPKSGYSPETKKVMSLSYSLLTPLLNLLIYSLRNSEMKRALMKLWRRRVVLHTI
How it was run: as §1

[14] = target: T14, OR10A7 (Homo sapiens) (UniProt Q8NGE5)
T14 sequence (whole entry): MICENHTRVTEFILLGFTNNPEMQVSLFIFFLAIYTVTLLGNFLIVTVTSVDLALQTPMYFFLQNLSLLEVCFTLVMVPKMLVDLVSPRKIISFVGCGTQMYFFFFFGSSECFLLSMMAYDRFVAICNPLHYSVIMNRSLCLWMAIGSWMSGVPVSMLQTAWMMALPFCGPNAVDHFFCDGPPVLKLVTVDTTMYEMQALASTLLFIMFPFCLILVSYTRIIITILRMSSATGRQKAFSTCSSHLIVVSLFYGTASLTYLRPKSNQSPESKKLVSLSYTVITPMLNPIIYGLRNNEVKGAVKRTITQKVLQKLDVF
How it was run: as §1

[15] = target: T15, OR10AD1 (Homo sapiens) (UniProt Q8NGE0)
T15 sequence (whole entry): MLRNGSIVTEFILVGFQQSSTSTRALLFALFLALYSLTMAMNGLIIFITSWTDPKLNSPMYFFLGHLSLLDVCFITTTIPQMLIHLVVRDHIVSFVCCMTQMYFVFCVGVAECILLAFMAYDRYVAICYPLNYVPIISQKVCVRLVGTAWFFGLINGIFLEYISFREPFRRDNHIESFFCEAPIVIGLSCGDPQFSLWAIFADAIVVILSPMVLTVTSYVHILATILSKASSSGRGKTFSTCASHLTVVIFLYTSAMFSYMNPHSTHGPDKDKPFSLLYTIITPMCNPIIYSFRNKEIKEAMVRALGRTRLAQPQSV
How it was run: as §1

[16] = target: T16, OR10AG1 (Homo sapiens) (UniProt Q8NH19)
T16 sequence (whole entry): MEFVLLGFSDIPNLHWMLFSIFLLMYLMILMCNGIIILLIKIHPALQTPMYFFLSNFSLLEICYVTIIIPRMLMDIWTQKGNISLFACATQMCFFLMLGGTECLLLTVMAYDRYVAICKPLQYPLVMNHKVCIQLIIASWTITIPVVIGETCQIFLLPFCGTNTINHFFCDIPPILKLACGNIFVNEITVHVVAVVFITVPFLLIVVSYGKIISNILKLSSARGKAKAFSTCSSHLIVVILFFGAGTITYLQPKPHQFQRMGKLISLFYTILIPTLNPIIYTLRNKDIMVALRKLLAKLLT
How it was run: as §1

[17] = target: T17, OR10C1 (Homo sapiens) (UniProt Q96KK4)
T17 sequence (whole entry): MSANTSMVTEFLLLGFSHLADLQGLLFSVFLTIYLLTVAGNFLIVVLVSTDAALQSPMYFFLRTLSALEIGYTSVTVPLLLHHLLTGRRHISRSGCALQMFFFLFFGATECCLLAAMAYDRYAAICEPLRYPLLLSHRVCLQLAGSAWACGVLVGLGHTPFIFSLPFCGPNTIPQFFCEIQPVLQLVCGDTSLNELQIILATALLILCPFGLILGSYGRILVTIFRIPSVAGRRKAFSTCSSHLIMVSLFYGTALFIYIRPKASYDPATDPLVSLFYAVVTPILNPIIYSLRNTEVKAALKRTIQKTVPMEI
How it was run: as §1

[18] = target: T18, OR10D3 (Homo sapiens) (UniProt Q8NH80)
T18 sequence (whole entry): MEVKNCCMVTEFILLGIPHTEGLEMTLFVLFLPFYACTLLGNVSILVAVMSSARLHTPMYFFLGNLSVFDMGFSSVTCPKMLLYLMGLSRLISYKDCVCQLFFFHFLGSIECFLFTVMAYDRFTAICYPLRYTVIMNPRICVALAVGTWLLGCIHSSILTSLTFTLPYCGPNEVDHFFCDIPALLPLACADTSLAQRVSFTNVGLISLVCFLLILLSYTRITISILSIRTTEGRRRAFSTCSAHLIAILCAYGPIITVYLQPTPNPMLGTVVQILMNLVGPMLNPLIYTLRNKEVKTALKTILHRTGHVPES
How it was run: as §1

Measured: odorant receptor agonist call

CCCCCCC=CCCC=O
inactive: all assays above
